Reference: ChEMBL document CHEMBL5370680, “Design and Biological Evaluation of Piperazine-Bearing Nitrobenzamide Hypoxia/GDEPT Prodrugs: The Discovery of CP-506” (ACS Med Chem Lett, 2023)

Tested on: SiHa
Test: Antiproliferative activity against human SiHa cells assessed as inhibition of cell growth incubated for 4 hrs under anoxic condition and measured after 5 days regrowth under aerobic condition
Type: functional, cell-based
Settings: not given
Procedure, shortened: (§1)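 Low-density monolayer antiproliferative assay. Cells exposed to prodrug for 4 h under aerobic or anoxic conditions, then regrown aerobically for 5 days. IC50 is the concentration giving 50% growth inhibition versus untreated controls. Mean values reported, CV <20%.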

Row | SMILES | IC50
1 | CCN1CCN(C(=O)c2cc(N(CCBr)CCOS(C)(=O)=O)c(S(=O)(=O)CC)cc2[N+](=O)[O-])CC1 | 15 µM
2 | CN1CCN(C(=O)c2cc(N(CCBr)CCOS(C)(=O)=O)c(S(C)(=O)=O)cc2[N+](=O)[O-])CC1 | 47 µM
3 | CCN1CCN(C(=O)c2cc(N(CCBr)CCOS(C)(=O)=O)c(S(C)(=O)=O)cc2[N+](=O)[O-])CC1 [CP-506] | 22 µM

Tested on: not listed separately
Test: (§2) Selectivity ratio of IC50 for antiproliferative activity against human SiHa cells assessed as inhibition of cell growth under aerobic condition to IC50 for antiproliferative activity against human SiHa cells assessed as inhibition of cell growth under anoxic condition
Type: functional
Settings: not given
Procedure, shortened: (§3)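 Hypoxic cytotoxicity ratio is aerobic IC50 divided by anoxic IC50. Each IC50 comes from a 4 h drug exposure under aerobic or anoxic conditions, followed by 5 days' aerobic regrowth, relative to untreated controls.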

Row | SMILES | Ratio IC50
4 | CCN1CCN(C(=O)c2cc(N(CCBr)CCOS(C)(=O)=O)c(S(=O)(=O)CC)cc2[N+](=O)[O-])CC1 | >20
5 | CN1CCN(C(=O)c2cc(N(CCBr)CCOS(C)(=O)=O)c(S(C)(=O)=O)cc2[N+](=O)[O-])CC1 | 12
6 | CCN1CCN(C(=O)c2cc(N(CCBr)CCOS(C)(=O)=O)c(S(C)(=O)=O)cc2[N+](=O)[O-])CC1 [CP-506] | 21

Tested on: HCT-116
Test: Antiproliferative activity against human HCT-116 cells in three-dimensional cell culture multicellular layers assessed as log cell killing under anoxic condition at 100 uM
Type: functional
Settings: not given
Procedure, shortened: (§4)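 HCT116 three-dimensional multicellular layers exposed to 100 μM prodrug under aerobic or anoxic conditions. Clonogenic survivors per MCL counted. Log cell kill = log CS(control) − log CS(treated). Mean of ≥3 independent experiments.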

Row | SMILES | LCK
7 | CCN1CCN(C(=O)c2cc(N(CCBr)CCOS(C)(=O)=O)c(S(=O)(=O)CC)cc2[N+](=O)[O-])CC1 | 0.016
8 | CN1CCN(C(=O)c2cc(N(CCBr)CCOS(C)(=O)=O)c(S(C)(=O)=O)cc2[N+](=O)[O-])CC1 | 0.016
9 | CCN1CCN(C(=O)c2cc(N(CCBr)CCOS(C)(=O)=O)c(S(C)(=O)=O)cc2[N+](=O)[O-])CC1 [CP-506] | 0.016

Tested on: HCT-116
Test: Antiproliferative activity against human HCT-116 cells in three-dimensional cell culture multicellular layers assessed as log cell killing under aerobic condition at 100 uM
Type: functional
Settings: not given
Procedure, shortened: as §4

Row | SMILES | LCK
10 | CCN1CCN(C(=O)c2cc(N(CCBr)CCOS(C)(=O)=O)c(S(=O)(=O)CC)cc2[N+](=O)[O-])CC1 | 2.3
11 | CN1CCN(C(=O)c2cc(N(CCBr)CCOS(C)(=O)=O)c(S(C)(=O)=O)cc2[N+](=O)[O-])CC1 | 2.3
12 | CCN1CCN(C(=O)c2cc(N(CCBr)CCOS(C)(=O)=O)c(S(C)(=O)=O)cc2[N+](=O)[O-])CC1 [CP-506] | 2.3

Tested on: HCT-116
Test: Antiproliferative activity against human HCT-116 cells assessed as inhibition of cell growth incubated for 4 hrs under aerobic condition and measured after 5 days regrowth under aerobic condition
Type: functional, cell-based
Settings: not given
Procedure, shortened: as §1

Row | SMILES | IC50
13 | CN1CCN(C(=O)c2cc(N(CCBr)CCOS(C)(=O)=O)c(S(C)(=O)=O)cc2[N+](=O)[O-])CC1 | 368 µM
14 | CCN1CCN(C(=O)c2cc(N(CCBr)CCOS(C)(=O)=O)c(S(C)(=O)=O)cc2[N+](=O)[O-])CC1 [CP-506] | 288 µM

Tested on: not listed separately
Test: as §2, with “HCT-116” for “SiHa”, “cells overexpressing cytochrome P450 oxidoreductase” for “cells”
Type: functional
Settings: not given
Procedure, shortened: as §3

Row | SMILES | Ratio IC50
15 | CCN1CCN(C(=O)c2cc(N(CCBr)CCOS(C)(=O)=O)c(S(=O)(=O)CC)cc2[N+](=O)[O-])CC1 | 44
16 | CN1CCN(C(=O)c2cc(N(CCBr)CCOS(C)(=O)=O)c(S(C)(=O)=O)cc2[N+](=O)[O-])CC1 | 87
17 | CCN1CCN(C(=O)c2cc(N(CCBr)CCOS(C)(=O)=O)c(S(C)(=O)=O)cc2[N+](=O)[O-])CC1 [CP-506] | 93

Tested on: not listed separately
Test: Octanol/water partition coefficient, log D of the compound at pH 7.4
Type: physicochemical
Settings: not given
Procedure, shortened: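 Octanol–water partition coefficient by shake-flask method at pH 7.4.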

Row | SMILES | logD
18 | CCN1CCN(C(=O)c2cc(N(CCBr)CCOS(C)(=O)=O)c(S(=O)(=O)CC)cc2[N+](=O)[O-])CC1 | 1
19 | CN1CCN(C(=O)c2cc(N(CCBr)CCOS(C)(=O)=O)c(S(C)(=O)=O)cc2[N+](=O)[O-])CC1 | 0.3
20 | CCN1CCN(C(=O)c2cc(N(CCBr)CCOS(C)(=O)=O)c(S(C)(=O)=O)cc2[N+](=O)[O-])CC1 [CP-506] | 0.6

Tested on: not listed separately
Test: Selectivity ratio of IC50 for antiproliferative activity against human HCT-116 cells assessed as inhibition of cell growth under aerobic condition to IC50 for antiproliferative activity against human HCT-116 cells assessed as inhibition of cell growth under anoxic condition
Type: functional
Settings: not given
Procedure, shortened: as §3

Row | SMILES | Ratio IC50
21 | CN1CCN(C(=O)c2cc(N(CCBr)CCOS(C)(=O)=O)c(S(C)(=O)=O)cc2[N+](=O)[O-])CC1 | 16
22 | CCN1CCN(C(=O)c2cc(N(CCBr)CCOS(C)(=O)=O)c(S(C)(=O)=O)cc2[N+](=O)[O-])CC1 [CP-506] | 21

Tested on: HCT-116
Test: Antiproliferative activity against human HCT-116 cells overexpressing cytochrome P450 oxidoreductase assessed as inhibition of cell growth incubated for 4 hrs under anoxic condition and measured after 5 days regrowth under aerobic condition
Type: functional, cell-based
Settings: not given
Procedure, shortened: as §1

Row | SMILES | IC50
23 | CCN1CCN(C(=O)c2cc(N(CCBr)CCOS(C)(=O)=O)c(S(=O)(=O)CC)cc2[N+](=O)[O-])CC1 | 2.8 µM
24 | CN1CCN(C(=O)c2cc(N(CCBr)CCOS(C)(=O)=O)c(S(C)(=O)=O)cc2[N+](=O)[O-])CC1 | 1.6 µM
25 | CCN1CCN(C(=O)c2cc(N(CCBr)CCOS(C)(=O)=O)c(S(C)(=O)=O)cc2[N+](=O)[O-])CC1 [CP-506] | 1.2 µM

Tested on: SiHa
Test: Antiproliferative activity against human SiHa cells assessed as inhibition of cell growth incubated for 4 hrs under aerobic condition and measured after 5 days regrowth under aerobic condition
Type: functional, cell-based
Settings: not given
Procedure, shortened: as §1

Row | SMILES | IC50
26 | CCN1CCN(C(=O)c2cc(N(CCBr)CCOS(C)(=O)=O)c(S(=O)(=O)CC)cc2[N+](=O)[O-])CC1 | > 300 µM
27 | CN1CCN(C(=O)c2cc(N(CCBr)CCOS(C)(=O)=O)c(S(C)(=O)=O)cc2[N+](=O)[O-])CC1 | 561 µM
28 | CCN1CCN(C(=O)c2cc(N(CCBr)CCOS(C)(=O)=O)c(S(C)(=O)=O)cc2[N+](=O)[O-])CC1 [CP-506] | 459 µM

Tested on: HCT-116
Test: Antiproliferative activity against human HCT-116 cells overexpressing cytochrome P450 oxidoreductase assessed as inhibition of cell growth incubated for 4 hrs under aerobic condition and measured after 5 days regrowth under aerobic condition
Type: functional, cell-based
Settings: not given
Procedure, shortened: as §1

Row | SMILES | IC50
29 | CCN1CCN(C(=O)c2cc(N(CCBr)CCOS(C)(=O)=O)c(S(=O)(=O)CC)cc2[N+](=O)[O-])CC1 | 122 µM
30 | CN1CCN(C(=O)c2cc(N(CCBr)CCOS(C)(=O)=O)c(S(C)(=O)=O)cc2[N+](=O)[O-])CC1 | 139 µM
31 | CCN1CCN(C(=O)c2cc(N(CCBr)CCOS(C)(=O)=O)c(S(C)(=O)=O)cc2[N+](=O)[O-])CC1 [CP-506] | 112 µM

Tested on: not listed separately
Test: Metabolic stability in mouse liver microsome assessed as half life in presence of NADPH by LC-MS/MS analysis
Type: ADME
Settings: liver microsomes
Procedure, shortened: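 Male mouse hepatic microsomes incubated with prodrug for 30 min, with or without NADPH cofactor. Percentage of parent compound remaining tracked from triplicate incubations. Half-life estimated from this loss.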

Row | SMILES | half-life
32 | CCN1CCN(C(=O)c2cc(N(CCBr)CCOS(C)(=O)=O)c(S(C)(=O)=O)cc2[N+](=O)[O-])CC1 [CP-506] | 41.2 min

Tested on: HCT-116
Test: Antiproliferative activity against human HCT-116 cells assessed as inhibition of cell growth incubated for 4 hrs under anoxic condition and measured after 5 days regrowth under aerobic condition
Type: functional, cell-based
Settings: not given
Procedure, shortened: as §1

Row | SMILES | IC50
33 | CCN1CCN(C(=O)c2cc(N(CCBr)CCOS(C)(=O)=O)c(S(=O)(=O)CC)cc2[N+](=O)[O-])CC1 | 18 µM
34 | CN1CCN(C(=O)c2cc(N(CCBr)CCOS(C)(=O)=O)c(S(C)(=O)=O)cc2[N+](=O)[O-])CC1 | 23 µM
35 | CCN1CCN(C(=O)c2cc(N(CCBr)CCOS(C)(=O)=O)c(S(C)(=O)=O)cc2[N+](=O)[O-])CC1 [CP-506] | 14 µM
